Laboratory results reported in ChEMBL document CHEMBL4359909, “De novo design approaches targeting an envelope protein pocket to identify small molecules against dengue virus” (Eur J Med Chem, 2019).
pEC50: −log10 of the molar value. Converted amounts (≈) assume the structure as drawn. The source made the active and inactive calls. No cut-off for these calls is given here.

Test system: not listed separately
Assay: Solubility in PBS at 1 mg incubated for 24 hrs in shaker and measured after 24 hrs by shake-flask method based UV-VIS-NIR spectrophotometric analysis
Type: physicochemical
Details: not given
Procedure, shortened: (§1)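 Shake-flask method: 1.0 mg compound in 1 mL PBS (pH 7.4), mixed at 1500 rpm at 37 °C for 24 h, then held at 37 °C for 24 h. Filtered at 0.2 µm and read by UV-VIS-NIR spectrophotometry against a calibration curve. Reported as mean ± SD of two independent experiments run in triplicate.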

| SMILES | solubility thermodynamic at 24 h [µg/mL] |
| --- | --- |
| c1ccc(-c2ccc(Nc3ccnc(NCCN4CCCCC4)n3)cc2)cc1 | 32 (≈ 85.7 µM) |
| CC1(C)CC(Nc2nccc(Nc3ccc(-c4ccccc4)cc3)n2)CC(C)(C)N1 | 93 (≈ 232 µM) |

Test system: Dengue virus
Assay: Antiviral activity in DENV infected in cells assessed as reduction in intracellular viral RNA level after 48 hrs by RT-PCR analysis
Details: not given

| SMILES | Activity |
| --- | --- |
| CC1(C)CC(Nc2nccc(Nc3ccc(-c4ccc(Cl)cc4)cc3)n2)CC(C)(C)N1 | Active |
| CC1(C)CC(Nc2nccc(Nc3ccc(-c4cccc(Cl)c4)cc3)n2)CC(C)(C)N1 | Active |

Test system: not listed separately
Assay: Half life in PBS at 50 uM measured up to 120 mins at pH 7.4 by HPLC-MS analysis
Type: physicochemical
Details: not given
Procedure, shortened: (§2)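 DMSO stock diluted in acetonitrile, added to PBS (pH 7.4), SGF (pH 1.2) or SIF (pH 6.8) at 50 μM final; shaking water bath 37°C, triplicate. Samples at 0–120 min quenched with acetonitrile containing warfarin internal standard, centrifuged, diluted in methanol:water, analysed by HPLC-MS (C18, ESI positive); quantified by peak area ratio to internal standard.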

| SMILES | half-life at 50 µM [h] |
| --- | --- |
| c1ccc(-c2ccc(Nc3ccnc(NCCN4CCCCC4)n3)cc2)cc1 | > 2 |
| CC1(C)CC(Nc2nccc(Nc3ccc(-c4ccccc4)cc3)n2)CC(C)(C)N1 | > 2 |

Test system: not listed separately
Assay: Half life in mouse plasma at 50 uM measured up to 120 mins by HPLC-MS analysis
Type: ADME, cell-free
Details: not given
Procedure, shortened: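 Mouse plasma diluted to 80% with PBS, preheated; compound added at 50 μM final from DMSO stock; 37°C shaking, triplicate. Samples at 0–120 min deproteinized with cold acetonitrile plus warfarin internal standard, centrifuged at 4°C, supernatant diluted in methanol:water, HPLC-MS; peak area ratio to internal standard. Enalapril positive control.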

| SMILES | half-life at 50 µM [h] |
| --- | --- |
| c1ccc(-c2ccc(Nc3ccnc(NCCN4CCCCC4)n3)cc2)cc1 | > 2 |
| CC1(C)CC(Nc2nccc(Nc3ccc(-c4ccccc4)cc3)n2)CC(C)(C)N1 | > 2 |

Test system: A549
Assay: Cytotoxicity against human A549 cells at 50 uM after 48 hrs by MTT assay
Type: cell-based
Details: a549, 48 h

| SMILES | Activity |
| --- | --- |
| Clc1ccc(Nc2ccnc(NCCN3CCOCC3)n2)cc1 | Non-Toxic |

Test system: dengue virus type 2
Assay: Antiviral activity against DENV-2 infected in human A549 or Mesocricetus auratus BHK21 cells preincubated for 30 mins further incubated for 1 hr followed by replacement of fresh medium containing compounds and measured at 8 hrs post infection by renilla luciferase assay
Type: functional, organism-based
Details: not given
Procedure, shortened: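 Reporter DENV-2 carrying Renilla luciferase, MOI 1. Inoculum preincubated 30 min with compound, left on cells 1 h, then replaced by fresh medium containing compound. Luciferase read at 8 h p.i., reflecting entry and translation of incoming genome. EC50 is the concentration giving a two-fold drop in luciferase versus control; mean of at least two independent experiments.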

| SMILES | pEC50 |
| --- | --- |
| Clc1cccc(-c2ccc(Nc3ccnc(NCc4cccnc4)n3)cc2)c1 | 5.47 |
| CC1(C)CC(Nc2nccc(Nc3ccc(-c4ccc(Cl)cc4)cc3)n2)CC(C)(C)N1 | 6.74 |
| OCCN1CCN(c2nccc(Nc3ccc(-c4ccccc4)cc3)n2)CC1 | 4.70 |
| Cc1ccc(-c2ccc(Nc3ccnc(NC4CC(C)(C)NC(C)(C)C4)n3)cc2)cc1 | 5.82 |
| OCCN1CCN(c2nccc(Nc3ccc(Cl)cc3)n2)CC1 | 4.62 |
| CC1(C)CC(Nc2nccc(Nc3ccc(-c4cccc(Cl)c4)cc3)n2)CC(C)(C)N1 | 6.27 |
| Clc1ccc(CNc2ccnc(NCc3cccnc3)n2)cc1 | 4.63 |
| O=C(Nc1ccnc(NCCN2CCOCC2)n1)c1ccc(-c2ccccn2)s1 | 5.48 |
| c1ccc(-c2ccc(Nc3ccnc(NCCN4CCOCC4)n3)cc2)cc1 | 5.07 |
| CC1(C)CC(Nc2nccc(NCc3ccc(Cl)cc3)n2)CC(C)(C)N1 | 5.74 |
| Clc1ccc(-c2ccc(Nc3ccnc(NCc4cccnc4)n3)cc2)cc1 | 5.39 |
| CC1(C)CC(Nc2nccc(Nc3ccc(Cl)cc3)n2)CC(C)(C)N1 | 5.72 |
| CN1CCN(c2nccc(Nc3ccc(-c4ccc(Cl)cc4)cc3)n2)CC1 | 5.48 |
| Clc1ccc(Nc2ccnc(NCc3cccnc3)n2)cc1 | 4.62 |
| Clc1ccc(-c2ccc(Nc3ccnc(NCCN4CCCCC4)n3)cc2)cc1 | 5.96 |
| CN1CCN(c2nccc(Nc3ccc(-c4cccc(Cl)c4)cc3)n2)CC1 | 5.54 |
| COc1ccc(CNc2ccnc(NC3CC(C)(C)NC(C)(C)C3)n2)cc1 | 4.90 |
| Clc1ccc(Nc2ccnc(NCCN3CCOCC3)n2)cc1 | 4.63 |
| Cc1ccc(Nc2ccnc(NCCN3CCOCC3)n2)cc1 | 4.67 |
| Cc1ccc(-c2ccc(Nc3ccnc(NCCN4CCOCC4)n3)cc2)cc1 | 5.74 |
| Cc1ccc(-c2ccc(Nc3ccnc(N4CCN(C)CC4)n3)cc2)cc1 | 5.31 |
| CC1(C)CC(Nc2nccc(NCc3ccc(F)cc3)n2)CC(C)(C)N1 | 5.70 |
| Clc1ccc(/C=N/Nc2ccnc(NCCN3CCOCC3)n2)c(Cl)c1 | 4.97 |
| Cc1ccc(CNc2ccnc(NC3CC(C)(C)NC(C)(C)C3)n2)cc1 | 5.31 |
| c1ccc(-c2ccc(Nc3ccnc(OCCN4CCOCC4)n3)cc2)cc1 | 4.40 |

Test system: not listed separately
Assay: Cytotoxicity against human A549 cells assessed as reduction in cell viability after 48 hrs by MTT assay
Type: cell-based
Details: not given

| SMILES | CC50 at 48 h [µM] |
| --- | --- |
| Clc1cccc(-c2ccc(Nc3ccnc(NCc4cccnc4)n3)cc2)c1 | 18.5 |
| CC1(C)CC(Nc2nccc(Nc3ccc(-c4ccc(Cl)cc4)cc3)n2)CC(C)(C)N1 | 9.8 |
| Cc1ccc(-c2ccc(Nc3ccnc(NC4CC(C)(C)NC(C)(C)C4)n3)cc2)cc1 | 12 |
| CC1(C)CC(Nc2nccc(Nc3ccc(-c4cccc(Cl)c4)cc3)n2)CC(C)(C)N1 | 5.1 |
| O=C(Nc1ccnc(NCCN2CCOCC2)n1)c1ccc(-c2ccccn2)s1 | 10.5 |
| c1ccc(-c2ccc(Nc3ccnc(NCCN4CCOCC4)n3)cc2)cc1 | 59 |
| CC1(C)CC(Nc2nccc(NCc3ccc(Cl)cc3)n2)CC(C)(C)N1 | 21.1 |
| Clc1ccc(-c2ccc(Nc3ccnc(NCc4cccnc4)n3)cc2)cc1 | 25.7 |
| CC1(C)CC(Nc2nccc(Nc3ccc(Cl)cc3)n2)CC(C)(C)N1 | 18.6 |
| CN1CCN(c2nccc(Nc3ccc(-c4ccc(Cl)cc4)cc3)n2)CC1 | 23.5 |
| Clc1ccc(-c2ccc(Nc3ccnc(NCCN4CCCCC4)n3)cc2)cc1 | 14.3 |
| CN1CCN(c2nccc(Nc3ccc(-c4cccc(Cl)c4)cc3)n2)CC1 | 15.3 |
| COc1ccc(CNc2ccnc(NC3CC(C)(C)NC(C)(C)C3)n2)cc1 | 18.3 |
| Clc1ccc(Nc2ccnc(NCCN3CCOCC3)n2)cc1 | 89.6 |
| Cc1ccc(Nc2ccnc(NCCN3CCOCC3)n2)cc1 | > 50 |
| Cc1ccc(-c2ccc(Nc3ccnc(NCCN4CCOCC4)n3)cc2)cc1 | 10.2 |
| Cc1ccc(-c2ccc(Nc3ccnc(N4CCN(C)CC4)n3)cc2)cc1 | 27.7 |
| CC1(C)CC(Nc2nccc(NCc3ccc(F)cc3)n2)CC(C)(C)N1 | 12.8 |
| Clc1ccc(/C=N/Nc2ccnc(NCCN3CCOCC3)n2)c(Cl)c1 | 76.5 |
| Cc1ccc(CNc2ccnc(NC3CC(C)(C)NC(C)(C)C3)n2)cc1 | 15.2 |

Test system: not listed separately
Assay: Solubility in simulated intestinal fluid at 1 mg incubated for 24 hrs in shaker and measured after 24 hrs by shake-flask method based UV-VIS-NIR spectrophotometric analysis
Type: physicochemical
Details: not given
Procedure, shortened: as §1, with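 “simulated intestinal fluid” for “PBS”, “6.8),” for “7.4),”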

| SMILES | solubility thermodynamic at 24 h [µg/mL] |
| --- | --- |
| c1ccc(-c2ccc(Nc3ccnc(NCCN4CCCCC4)n3)cc2)cc1 | 324 (≈ 867 µM) |
| CC1(C)CC(Nc2nccc(Nc3ccc(-c4ccccc4)cc3)n2)CC(C)(C)N1 | 580 (≈ 1440 µM) |

Test system: not listed separately
Assay: Half life in simulated gastric fluid at 50 uM measured up to 120 mins at pH 1.2 by HPLC-MS analysis
Type: ADME
Details: not given
Procedure, shortened: as §2

| SMILES | half-life at 50 µM [h] |
| --- | --- |
| c1ccc(-c2ccc(Nc3ccnc(NCCN4CCCCC4)n3)cc2)cc1 | > 2 |
| CC1(C)CC(Nc2nccc(Nc3ccc(-c4ccccc4)cc3)n2)CC(C)(C)N1 | > 2 |

Test system: not listed separately
Assay: Solubility in simulated gastric fluid at 1 mg incubated for 24 hrs in shaker and measured after 24 hrs by shake-flask method based UV-VIS-NIR spectrophotometric analysis
Type: physicochemical
Details: not given
Procedure, shortened: as §1, with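 “simulated gastric fluid” for “PBS”, “1.2),” for “7.4),”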

| SMILES | solubility thermodynamic at 24 h [µg/mL] |
| --- | --- |
| c1ccc(-c2ccc(Nc3ccnc(NCCN4CCCCC4)n3)cc2)cc1 | 506 (≈ 1350 µM) |
| CC1(C)CC(Nc2nccc(Nc3ccc(-c4ccccc4)cc3)n2)CC(C)(C)N1 | 76 (≈ 189 µM) |

Test system: not listed separately
Assay: Half life in simulated intestinal fluid at 50 uM measured up to 120 mins at pH 6.8 by HPLC-MS analysis
Type: ADME
Details: not given
Procedure, shortened: as §2

| SMILES | half-life at 50 µM [h] |
| --- | --- |
| c1ccc(-c2ccc(Nc3ccnc(NCCN4CCCCC4)n3)cc2)cc1 | > 2 |
| CC1(C)CC(Nc2nccc(Nc3ccc(-c4ccccc4)cc3)n2)CC(C)(C)N1 | > 2 |

Test system: not listed separately
Assay: Selectivity index, ratio of CC50 for human A549 or Mesocricetus auratus BHK21 cells to EC50 for antiviral activity against DENV-2 infected in A549or Mesocricetus auratus BHK21 cells
Type: toxicity
Details: read-out: Ratio CC50/EC50

| SMILES | selectivity ratio |
| --- | --- |
| Clc1cccc(-c2ccc(Nc3ccnc(NCc4cccnc4)n3)cc2)c1 | 5 |
| CC1(C)CC(Nc2nccc(Nc3ccc(-c4ccc(Cl)cc4)cc3)n2)CC(C)(C)N1 | 54 |
| Cc1ccc(-c2ccc(Nc3ccnc(NC4CC(C)(C)NC(C)(C)C4)n3)cc2)cc1 | 8 |
| CC1(C)CC(Nc2nccc(Nc3ccc(-c4cccc(Cl)c4)cc3)n2)CC(C)(C)N1 | 10 |
| O=C(Nc1ccnc(NCCN2CCOCC2)n1)c1ccc(-c2ccccn2)s1 | 4 |
| c1ccc(-c2ccc(Nc3ccnc(NCCN4CCOCC4)n3)cc2)cc1 | 7 |
| CC1(C)CC(Nc2nccc(NCc3ccc(Cl)cc3)n2)CC(C)(C)N1 | 12 |
| Clc1ccc(-c2ccc(Nc3ccnc(NCc4cccnc4)n3)cc2)cc1 | 6 |
| CC1(C)CC(Nc2nccc(Nc3ccc(Cl)cc3)n2)CC(C)(C)N1 | 10 |
| CN1CCN(c2nccc(Nc3ccc(-c4ccc(Cl)cc4)cc3)n2)CC1 | 5 |
| Clc1ccc(-c2ccc(Nc3ccnc(NCCN4CCCCC4)n3)cc2)cc1 | 13 |
| CN1CCN(c2nccc(Nc3ccc(-c4cccc(Cl)c4)cc3)n2)CC1 | 5 |
| COc1ccc(CNc2ccnc(NC3CC(C)(C)NC(C)(C)C3)n2)cc1 | 2 |
| Clc1ccc(Nc2ccnc(NCCN3CCOCC3)n2)cc1 | 4 |
| Cc1ccc(Nc2ccnc(NCCN3CCOCC3)n2)cc1 | > 2 |
| Cc1ccc(-c2ccc(Nc3ccnc(NCCN4CCOCC4)n3)cc2)cc1 | 5 |
| Cc1ccc(-c2ccc(Nc3ccnc(N4CCN(C)CC4)n3)cc2)cc1 | 6 |
| CC1(C)CC(Nc2nccc(NCc3ccc(F)cc3)n2)CC(C)(C)N1 | 7 |
| Clc1ccc(/C=N/Nc2ccnc(NCCN3CCOCC3)n2)c(Cl)c1 | 8 |
| Cc1ccc(CNc2ccnc(NC3CC(C)(C)NC(C)(C)C3)n2)cc1 | 3 |
